Measurements of several laboratories.
Lines come from different studies, so protocols differ.
CYP1A2: Cytochrome P450 1A2 (CYP1A2, Homo sapiens, UniProt P05177)
CYP3A4: Cytochrome P450 3A4 (CYP3A4, Homo sapiens, UniProt P08684)

`Cc1cc(C)nc(Nc2ncc(C(=O)NCCc3c(C)[nH]c4ccccc34)cn2)c1` has a microsomal CLint of 99 µL/min/mg (metabolic stability; cynomolgus monkey, liver microsomes; 1 µM).
The inhibition of `COC(=O)C1CCN(C(=O)c2ccc(NCc3cnc4nc(N)nc(N)c4n3)cc2)CC1` is reported as -8.49% (CYP1A2; enzyme activity, inhibitor, luciferase; 10 µM).
`CN[C@H](CC(C)C)C(=O)N[C@H]1C(=O)N[C@@H](CC(N)=O)C(=O)N[C@H]2C(=O)NC3C(=O)N[C@H](C(=O)N[C@H](C(=O)NCCC[N+](C)(C)C)c4cc(O)cc(O)c4-c4cc3ccc4O)[C@H](O)c3ccc(c(Cl)c3)Oc3cc2cc(c3OC2OC(CO)C(O)[C@H](O)[C@@H]2O[C@H]2CC(C)(NCc3ccc(-c4ccc(Cl)cc4)cc3)[C@H](O)[C@H](C)O2)Oc2ccc(cc2Cl)[C@H]1O` (stereo partly shown) has a Cmax of 58900 ng/mL (mouse, plasma; intravenous, 50 mg/kg).
`CCCCCCCC(=O)N[C@@H](CCCCN)C(=O)N[C@@H](CCCCN)C(=O)N[C@@H](C)C(=O)N[C@@H](CC(C)C)C(=O)N[C@@H](CCCCN)C(=O)N[C@@H](CC(C)C)C(=O)N[C@@H](C)C(=O)N[C@@H](CCCCN)C(=O)N[C@@H](CCCCN)C(=O)N1CCC[C@H]1C(=O)N[C@@H](CC(C)C)C(=O)N[C@@H](CCCCN)C(=O)N[C@@H](CC(C)C)C(=O)N[C@@H](CC(C)C)C(=O)N[C@@H](CCCCN)C(N)=O` has a Cmax of 6950 ng/mL (female CD-1 mouse, blood; intravenous, 10 mg/kg, single dose).
With `Cc1ccccc1/C=C1/SC(=O)NC1=O` the CC50 was over 100 µM (BHK-21; cell growth or viability, MTT).
With `NCCc1ccccn1` the ΔTm was -0.1 °C (CYP3A4; thermal stability).
`CCS(=O)(=O)N1CC(CC#N)(n2cc(-c3ncnc4[nH]ccc34)cn2)C1` gave a CC50 of over 60 µM (Vero; cell growth or viability, resazurin).
The CC50 of `N[C@@H](Cc1ccccc1)C(=O)N1CCC(C(=O)N[C@H](C(=O)O)c2ccccc2)CC1` is reported as over 100 µM (BHK-21; cell growth or viability, MTT).
`C[C@]12CC[C@H](n3ccnc3)CC1=CC[C@@H]1[C@@H]2CC[C@]2(C)C(n3cnc4ccccc43)=CC[C@@H]12.Cl.Cl` has a Cmax of 1510 ng/mL (male CD-1 mouse, plasma; oral, 10 mg/kg).
For `O=C1NC(=O)/C(=C\c2ccc3ccccc3c2)S1`, the CC50 was over 100 µM (BHK-21; cell growth or viability, MTT).
For `CCC[C@@](N)(CO)CCc1ccc(OCCCCCC(C)C)cc1`, the IC50 was over 50 µM (CYP1A2; enzyme activity, inhibitor).
With `O=C(Nc1ncc([N+](=O)[O-])s1)c1ccccc1O` the CC50 was over 1000 µM (BHK-21; cell growth or viability, MTT).
The IC50 of `Cc1cccc(F)c1N1CCC(N2Cc3cn(CC(C)(F)F)nc3N(Cc3ccccc3C(F)(F)F)C2=O)CC1` is reported as over 10 µM (CYP3A4; enzyme activity, inhibitor; human, liver microsomes; midazolam probe).
